Data on 14 compounds can be found in ChEMBL document CHEMBL1138193, “Synthesis and biological activity of 7-phenyl-6,9-dihydro-3H-pyrrolo[3,2-f]quinolin-9-ones: a new class of antimitotic agents devoid of aromatase activity” (J Med Chem, 2006).

One data set relates to HeLa. As to the kind of experiment: Cytotoxicity against human HeLa cells by MTT assay. Format: functional, cell-based. The essentials: (§1)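 MTT colorimetric proliferation assay on human and murine tumour cell lines. Compounds tested over 50 to 0.1 µM; IC50 calculated from the concentration response.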
For data set [1], the system named is HepG2. As to the kind of experiment: Cell cycle arrest at G2/M phase in HepG2 cells at 5-10 uM. In kind it is functional, Homo sapiens.
The subject of a further data set is A549. As to the kind of experiment: Cytotoxicity against human A549 cells by MTT assay. In kind it is functional, cell-based.
A further data set concerns BNL. As to the kind of experiment: Cytotoxicity against mouse BNL cells by MTT assay. Format: functional, cell-based. The essentials:
as §1

In another data set the test system is NCI-H295R. As to the kind of experiment: Cytotoxicity against human H295R cells by MTT assay. Format: functional, cell-based. The essentials: as §1
The test system of data set [2] is HepG2. The experiment in a line: Cytotoxicity against human HepG2 cells by MTT assay. Format: functional, cell-based. The essentials:
as §1

The subject of data set [3] is OVCAR-3. The experiment in a line: Cell cycle arrest at G2/M phase in Ovcar3 cells at 5-10 uM. In kind it is functional, Homo sapiens.
Another data set relates to MCF7. As to the kind of experiment: Cytotoxicity against human MCF7 cells by MTT assay. In kind it is functional, cell-based. The essentials:
as §1

In another data set the test system is ARO. As to the kind of experiment: Cytotoxicity against human Aro cells by MTT assay. In kind it is functional, cell-based. In outline:
as §1

The test system of a further data set is 4T1. As to the kind of experiment: Cytotoxicity against mouse 4T1 cells by MTT assay. In kind it is functional, cell-based. In outline: as §1
In a further data set the test system is PT-45. The experiment in a line: Cytotoxicity against human PT45 cells by MTT assay. Format: functional, cell-based. The essentials:
as §1

In data set [4] the test system is OVCAR-3. The experiment in a line: Cytotoxicity against human Ovcar3 cells by MTT assay. In kind it is functional, cell-based. In outline: as §1
The test system of another data set is HT-29. As to the kind of experiment: Cytotoxicity against human HT29 cells by MTT assay. Format: functional, cell-based. In outline: as §1
Data set [5] has as its target T1, Aromatase (Homo sapiens, UniProt P11511).
T1 sequence (P11511 whole entry): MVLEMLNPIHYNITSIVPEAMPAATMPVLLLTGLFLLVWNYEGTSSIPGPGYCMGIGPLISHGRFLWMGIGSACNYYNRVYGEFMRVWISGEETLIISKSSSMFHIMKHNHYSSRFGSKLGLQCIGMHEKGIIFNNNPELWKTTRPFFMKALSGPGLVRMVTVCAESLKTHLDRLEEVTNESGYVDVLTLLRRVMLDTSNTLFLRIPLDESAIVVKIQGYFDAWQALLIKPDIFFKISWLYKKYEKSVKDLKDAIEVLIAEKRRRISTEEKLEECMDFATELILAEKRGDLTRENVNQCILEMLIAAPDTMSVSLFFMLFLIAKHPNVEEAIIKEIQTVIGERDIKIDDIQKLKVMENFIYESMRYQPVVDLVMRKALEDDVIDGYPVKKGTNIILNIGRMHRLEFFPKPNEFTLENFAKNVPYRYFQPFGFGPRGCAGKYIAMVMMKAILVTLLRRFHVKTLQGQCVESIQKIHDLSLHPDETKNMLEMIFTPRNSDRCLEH
As to the kind of experiment: Inhibition of aromatase activity in H295R cells at 15 uM. Format: cell-based. In outline: (§2)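 H295R cells cultured 24 h in DMEM-F12 with or without forskolin (25 µM). Compound (5, 10 or 15 µM) added 1 h before [1β-³H]androstenedione substrate (0.5 µM), then 2 h further exposure. Modified tritiated water release read-out as pmol ³H₂O/h/mg protein. Letrozole reference. Mean ± SEM of three experiments in triplicate.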

Data set [6] concerns the target T1, Aromatase. As to the kind of experiment: Inhibition of aromatase activity in H295R cells at 10 uM. Format: cell-based. The essentials: as §2
Data set [7] addresses T1, Aromatase. As to the kind of experiment: Inhibition of aromatase activity in H295R cells at 5 uM. In kind it is cell-based. In outline: as §2
A further data set has as its target Tubulin (Homo sapiens) (UniProt P68371+Q9H4B7+P0DPH7+P68366+Q13509+Q71U36+P04350+Q3ZCM7+P07437+P68363+Q9BQE3+Q6PEY2+Q13885+Q9BVA1+Q9BUF5). As to the kind of experiment: Microtubule disassembly in Ovcar3 cells at 5 uM. In kind it is functional, cell-based. Conditions: OVCAR-3. The essentials:
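Ovcar-3 cells exposed 18 h to 5 µM (drug-free and vincristine 5 µM controls), fixed, stained with anti-β-tubulin antibody, and microtubule distribution examined by fluorescence microscopy.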

The structures appear in SMILES notation. Active and inactive are the calls of the source. The calls are words filed in the database; no cut-off is given here. Bounds are passed on as bounds.

`COC(=O)c1cc2c([nH]1)c(OC)cc1nc(-c3ccccc3)cc(O)c12`: the IC50 with HeLa, with A549, in the data set on BNL, in the data set with NCI-H295R, with HepG2 [2] and with MCF7 was > 50 µM throughout. Besides, the IC50 in the data set with ARO, with 4T1, in the data set on PT-45, with OVCAR-3 [4] and with HT-29 was > 50 µM throughout. In addition, the Activity in the data set on HepG2 [1] is given as 15.4%; in the data set on OVCAR-3 [3], 14.4%.

Consider `Oc1cc(-c2cccs2)nc2ccc3[nH]ccc3c12`, for which the IC50 in the data set on HeLa was found to be 6 µM; in the data set on A549 it was 15 µM; with BNL, 8 µM; in the data set on NCI-H295R, 5 µM; with HepG2 [2] it was 10 µM; in the data set with MCF7 it was 7 µM. In addition, the IC50 with ARO stood at 7 µM; with 4T1, 20 µM; with PT-45, 8 µM; with OVCAR-3 [4], 25 µM; in the data set with HT-29 it was 30 µM. Further, the results for the Activity in the data set with HepG2 [1] and in the data set on OVCAR-3 [3] were 15.6% and 17.5%, respectively.

As for `COc1cccc(-c2cc(O)c3c(ccc4[nH]ccc43)n2)c1`, the IC50 was found to be 0.7 µM in the data set on HeLa; 2 µM with A549; 4 µM with BNL; 0.7 µM in the data set with NCI-H295R; 6 µM in the data set with HepG2 [2]; 2 µM in the data set with MCF7. The IC50 with ARO was 1 µM; in the data set with 4T1, 4 µM; with PT-45, 0.7 µM; in the data set with OVCAR-3 [4], 7 µM; in the data set on HT-29 it was 6 µM. In addition, the Activity in the data set with HepG2 [1] is given as 49.3%; on Aromatase [5], “Not Active”; at Aromatase [6], “Not Active”; with OVCAR-3 [3], 65.3%; at Aromatase [7], “Not Active”.

`CC[C@]1(O)C[C@H]2CN(CCc3c([nH]c4ccccc34)[C@@](C(=O)OC)(c3cc4c(cc3OC)N(C=O)[C@H]3[C@@](O)(C(=O)OC)[C@H](OC(C)=O)[C@]5(CC)C=CCN6CC[C@]43[C@@H]65)C2)C1` [VINCRISTINE]: the 50% inhibitory concentration (IC50) is 0.08 µM in the data set on BNL, 0.09 µM in the data set on NCI-H295R, 0.0001 µM in the data set on ARO and 0.02 µM in the data set on 4T1. At Tubulin (Homo sapiens), the result was Active.

Take `O=[N+]([O-])c1cccc(-c2cc(O)c3c(ccc4[nH]ccc43)n2)c1`: the IC50 with HeLa is 25 µM; with A549 it was 32 µM; in the data set on BNL, > 50 µM; in the data set on NCI-H295R, 40 µM; in the data set on HepG2 [2], 30 µM; with MCF7, > 50 µM. Besides, the IC50 was 39 µM in the data set on ARO; > 50 µM in the data set on 4T1; 45 µM in the data set with PT-45; > 50 µM in the data set on OVCAR-3 [4]; > 50 µM in the data set with HT-29. Further, the Activity in the data set with HepG2 [1] is reported as 15.8%; in the data set with OVCAR-3 [3], 10%.

Take `Oc1ccnc2ccc3[nH]ccc3c12`: the IC50 in the data set with HeLa, in the data set on A549, with BNL, with NCI-H295R, with HepG2 [2] and in the data set with MCF7 was > 50 µM throughout. The IC50 with ARO, in the data set on 4T1, in the data set with PT-45, in the data set on OVCAR-3 [4] and in the data set with HT-29 was > 50 µM each time.

As for `Cc1cccc(-c2cc(O)c3c(ccc4[nH]ccc43)n2)c1`, the IC50 in the data set on HeLa came out at 6 µM; in the data set on A549, 6 µM; in the data set on BNL it was 6 µM; with NCI-H295R, 8 µM; in the data set with HepG2 [2], 10 µM; in the data set on MCF7, 7 µM. Besides, the IC50 in the data set with ARO was 7 µM; in the data set on 4T1, 25 µM; with PT-45, 7 µM; in the data set on OVCAR-3 [4] it was 20 µM; in the data set on HT-29, 8 µM. In addition, the Activity is recorded as 16% in the data set with HepG2 [1] and 19.5% in the data set on OVCAR-3 [3].

With `Oc1cc(-c2cccc(Br)c2)nc2ccc3[nH]ccc3c12`, the half-maximal inhibitory concentration (IC50) with HeLa amounted to 5 µM; with A549, 6 µM; in the data set with BNL, 4 µM; with NCI-H295R it was 5 µM; with HepG2 [2], 6 µM; in the data set with MCF7, 5 µM. For the same compound, the IC50 amounted to 5 µM in the data set with ARO; 20 µM in the data set with 4T1; 6 µM in the data set with PT-45; 10 µM in the data set on OVCAR-3 [4]; 9 µM in the data set with HT-29. Also, the Activity with HepG2 [1] is reported as 40.3%; on Aromatase [5], “Not Active”; at Aromatase [6], “Not Active”; in the data set on OVCAR-3 [3], 42.9%; on Aromatase [7], “Not Active”.

With `N#Cc1ccc(-c2cc(O)c3c(ccc4[nH]ccc43)n2)cc1`, the IC50 in the data set with HeLa stood at 15 µM; with A549 it was 15 µM; in the data set on BNL it was 15 µM; in the data set on NCI-H295R it was 30 µM; in the data set with HepG2 [2], 10 µM; in the data set with MCF7, 50 µM. The IC50 in the data set with ARO was 40 µM; with 4T1, 25 µM; with PT-45, 20 µM; with OVCAR-3 [4], 50 µM; with HT-29, > 50 µM. The Activity is 21.5% with HepG2 [1] and 14.9% in the data set on OVCAR-3 [3].

On to `N#Cc1cccc(-c2cc(O)c3c(ccc4[nH]ccc43)n2)c1`, for which the IC50 was 8 µM with HeLa; > 50 µM in the data set on A549; 40 µM in the data set on BNL; > 50 µM with NCI-H295R; 40 µM in the data set with HepG2 [2]; > 50 µM with MCF7. Moreover, the IC50 in the data set on ARO was 3 µM; in the data set with 4T1, > 50 µM; in the data set on PT-45, 40 µM; in the data set on OVCAR-3 [4], > 50 µM; with HT-29, > 50 µM. The figures for the Activity in the data set with HepG2 [1] and in the data set with OVCAR-3 [3] were 17.3% and 15%, respectively.

Take `CC(=O)O[C@H]1C(=O)[C@@]2(C)[C@H]([C@H](OC(=O)c3ccccc3)[C@]3(O)C[C@H](OC(=O)[C@H](O)[C@@H](NC(=O)c4ccccc4)c4ccccc4)C(C)=C1C3(C)C)[C@]1(OC(C)=O)CO[C@@H]1C[C@@H]2O` [PACLITAXEL]: the results for the IC50 with BNL, in the data set on NCI-H295R and with 4T1 were 0.2 µM, 0.08 µM and 0.2 µM, respectively.

As to `CCN(CC)CCn1ccc2c3c(O)cc(-c4ccccc4)nc3ccc21`, the IC50 in the data set on HeLa is 5 µM; in the data set on A549, 12 µM; with BNL it was 5 µM; in the data set on NCI-H295R, 6 µM; in the data set on HepG2 [2], 7 µM; with MCF7, 8 µM. Besides, the IC50 was 20 µM in the data set on ARO; 9 µM in the data set on 4T1; 5 µM with PT-45; 18 µM with OVCAR-3 [4]; 6 µM in the data set on HT-29. For the same compound, the Activity in the data set on HepG2 [1] was 15.1%; in the data set with OVCAR-3 [3], 16.6%.

As for `Nc1cccc(-c2cc(O)c3c(ccc4[nH]ccc43)n2)c1`, the IC50 with HeLa is 7 µM; with A549, 30 µM; in the data set on BNL, > 50 µM; in the data set with NCI-H295R it was 50 µM; with HepG2 [2], 30 µM; in the data set on MCF7, 15 µM. The IC50 with ARO is 30 µM; in the data set with 4T1 it was 50 µM; in the data set with PT-45 it was 8 µM; with OVCAR-3 [4] it was 50 µM; in the data set on HT-29, > 50 µM. Also, the values for the Activity in the data set on HepG2 [1] and in the data set with OVCAR-3 [3] were 17.1% and 14%, respectively.

On to `Cc1cc(O)c2c(ccc3[nH]ccc32)n1`, for which the IC50 in the data set on HeLa, in the data set with A549, with BNL, in the data set on NCI-H295R, with HepG2 [2] and in the data set with MCF7 was > 50 µM throughout. In addition, the IC50 in the data set with ARO, in the data set with 4T1, in the data set with PT-45, in the data set on OVCAR-3 [4] and with HT-29 was > 50 µM each time.
